SENP6 block – SENP6 protease inhibitors, primary screen, biochemical, luminescence, uHTS; Recombinant SENP6 catalytic domain, aminoluciferin luminescence; hit rate 1.8% among 330,000; AID 2599, 2010; inhibition, % at 10 µM;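 active = inhibition above about 50% at the single tested dose, limit read from the data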;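 also: plate controls were DMSO wells with enzyme for no effect and DMSO wells lacking enzyme for full effect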
SENP1 FRET inh – human SENP1 catalytic domain inhibitors, primary screen, biochemical, FRET, uHTS | AID 624204, 2012 | inhibition, % at 10 µM | recombinant SENP1 catalytic domain, CyPet-SUMO1-YPet FRET cleavage | hit rate 0.21% among 360,000 | Sentrin-specific protease 1 (Homo sapiens), Q9P0U3;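 active = inhibition at least 30% at 10 µM, raw YFP signal under a set limit, fluorescence ratio 0.5 to 1.5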;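 also: 0% = enzyme with DMSO and 100% = no enzyme wells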
Target sequence (Q9P0U3 419-644 limits assumed): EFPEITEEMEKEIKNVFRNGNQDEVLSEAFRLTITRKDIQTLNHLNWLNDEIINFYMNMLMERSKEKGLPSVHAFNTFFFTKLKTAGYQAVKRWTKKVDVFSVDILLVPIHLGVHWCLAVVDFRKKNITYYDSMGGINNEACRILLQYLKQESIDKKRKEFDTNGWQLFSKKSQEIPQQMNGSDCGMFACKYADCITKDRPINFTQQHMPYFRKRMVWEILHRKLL
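Assay system: hSENP1 catalytic domain, recombinant. Amount: SENP1 enzyme, 20 pM final. Schedule: 50 min reaction, RT, dark. Technique: FRET, CFP and YFP emission. Control set: no-enzyme wells low, DMSO-plus-enzyme wells high control.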
SENP8 block-1 – SENP8 protease inhibitors, primary screen, biochemical, luminescence; Sentrin-specific protease 8 (Homo sapiens), Q96LD8; purified SENP8, Z-RLRGG-aminoluciferin cleavage; inhibition, % at 10 µM; hit rate 1.2% among 330,000; in the data active = inhibition above about 50%
Target sequence (Q96LD8 whole entry, looked up): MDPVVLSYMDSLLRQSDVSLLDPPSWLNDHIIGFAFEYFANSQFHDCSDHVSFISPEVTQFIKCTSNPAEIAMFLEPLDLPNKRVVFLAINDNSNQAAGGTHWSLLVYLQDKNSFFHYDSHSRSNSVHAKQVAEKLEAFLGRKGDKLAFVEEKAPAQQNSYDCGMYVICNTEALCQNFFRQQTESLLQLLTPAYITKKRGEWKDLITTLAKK
Platelet DG rel – inhibitors of platelet dense granule secretion, primary screen, cell-based, MLPCN, human platelets; inhibition, %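 (compounds screened at 7.5 µM in platelet-rich plasma)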; hit rate 0.22% among 300,000; human platelet-rich plasma, SFLLRN dense granule ATP release, luminescence;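 active = mean replicate score, as percent of positive control, at or above 50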
SENP8 block-2 – human SENP8 protease inhibitors, primary screen, biochemical, fluorescence, Nedd8 protein substrate, uHTS. Sentrin-specific protease 8 (Homo sapiens), Q96LD8. recombinant SENP8. inhibition, % at 20 µM. hit rate 0.64% among 360,000. AID 602440, 2012; in the data active = inhibition mostly above about 40%, no sharp cut-off; inactive = mostly below about 27%
SENP7 inh – SENP7 protease inhibitors, primary screen, biochemical, luminescence, uHTS. Sentrin-specific protease 7 (Homo sapiens), Q9BQF6. recombinant SENP7, Z-RLRGG-aminoluciferin luminescence, 40 min. inhibition, % at 5 µM. hit rate 1.5% among 330,000;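 active = inhibition above about 50% at the single test dose, limit read from the data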;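 also: plate controls were DMSO with enzyme for no effect and no enzyme buffer wells for full effect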
SENP8 confirm – SENP8 protease inhibitors, retest, confirmation, biochemical, luminescence, single concentration; shares compounds with SENP7 inh; Recombinant SENP8, Z-RLRGG-aminoluciferin luminescence, 60 min; inhibition, % at 12.5 µM; hit rate 40% among 6,200;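 active = mean inhibition across replicates above about 50%, limit read from the data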
SENP6 conf – SENP6 protease inhibitors, confirmation, biochemical, luminescence, single concentration; shares compounds with SENP7 inh; recombinant SENP6, Z-RLRGG-aminoluciferin luminescence; inhibition, % at 12.5 µM; hit rate 58% among 6,200
SENP7 confirm – SENP7 protease inhibitors, retest, confirmation, biochemical, luminescence, single concentration; shares compounds with SENP7 inh; recombinant SENP7, Z-RLRGG-aminoluciferin luminescence, 40 min; inhibition, % at 12.5 µM; hit rate 69% among 6,200; AID 488917, 2010
Casp3 SENP sel – caspase-3 protease inhibitors, confirmation, selectivity assay for SENP inhibitor project, biochemical, single concentration | shares compounds with SENP7 inh | purified caspase-3, Z-DEVD-aminoluciferin luminescence, 60 min | inhibition, % at 12.5 µM | hit rate 60% among 6,200 | AID 488918, 2010;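 active = mean inhibition above about 50%, limit read from the data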;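 also: plate controls were enzyme with DMSO for no effect and wells without caspase-3 for full effect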
Target sequence (P42574 28-227 limits assumed): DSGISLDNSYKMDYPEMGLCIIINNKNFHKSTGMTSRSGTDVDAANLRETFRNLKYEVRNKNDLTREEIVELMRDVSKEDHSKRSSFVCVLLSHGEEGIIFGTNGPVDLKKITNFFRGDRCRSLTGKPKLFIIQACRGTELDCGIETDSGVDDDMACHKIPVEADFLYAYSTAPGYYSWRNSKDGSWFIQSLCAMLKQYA
SENP luc ctr – interferes with luciferase luminescence in SENP counter-screen. shares compounds with SENP7 inh. Pre-incubated SENP8/Z-RLRGG-aminoluciferin, luciferase luminescence interference. inhibition, % at 12.5 µM. hit rate 39% among 6,200;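 active = mean inhibition above about 50% when retested at one dose, limit read from the data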;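 also: plate controls were DMSO wells with completed reaction for no effect and substrate without enzyme for full effect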
An asterisk follows results filed as active; i = inactive; . = no result given. An excerpt weighted towards active compounds, which were near 2.6% of everything screened.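 The calls were made as follows, unless noted: active = mean inhibition above about 50% in the one-dose retest (limit read from the data); inactive = the rest.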

SMILES | SENP6 block | SENP1 FRET inh | SENP8 block-1 | Platelet DG rel | SENP8 block-2 | SENP7 inh | SENP8 confirm | SENP6 conf | SENP7 confirm | Casp3 SENP sel | SENP luc ctr
N/C(=N\OC(=O)c1ccc(Cl)cc1)c1[nH]ncc1Br | 100* | 3 | 96* | 52* | -6 | 100* | 98* | 98* | 101* | 98* | 98*
COc1ccc(C(=O)Nc2nccs2)cc1 | 52* | 1 | 14 | 14 | 22 | 33 | 30 | 26 | 63* | 64* | 46
Cc1[nH]c2ccccc2c1/C=N\NC(=O)CNc1ccc2c(c1)OCO2 | 8 | 0 | 5 | -3 | 28 | -2 | . | . | . | . | .
Cc1ccccc1NC(=O)c1onc2c1CCCC2 | 83* | 0 | 66* | 9 | 8 | 55* | 22 | 63* | 90* | 85* | 72*
COc1ccc(C=C2c3ccccc3C(=O)c3ccccc32)c(OC)c1 | -26 | 2 | -9 | 5 | 26 | -1 | . | . | . | . | .
c1ccc(-c2cnc(-c3ccccn3)nn2)cc1 | 61* | -1 | 41 | 20 | 16 | 60* | 45 | 44 | 82* | 77* | 54*
Cn1c(-c2ccccc2)cc(=O)c2ccccc21 | -7 | -2 | 10 | 8 | 4 | -2 | . | . | . | . | .
CN(C)c1cc(N/N=C/c2ccccc2C(F)(F)F)nc(N(C)C)n1 | 55* | 0 | 26 | -1 | -30 | 46 | 5 | 46 | 22 | 0 | -2
O=C(CN1CCC(n2nnc3cc(F)ccc32)CC1)NCCc1nc2ccccc2[nH]1 | 14 | 0 | 2 | 7 | 13 | 52* | 10 | 9 | 3 | -3 | -2
Cc1ccc(-c2nc3ccccc3[nH]2)cn1 | 48 | -1 | 5 | 33 | -379 | 43 | . | . | . | . | .
CC(NC(=O)C12CC3CC(CC(C3)C1)C2)C(=O)N/N=C/C1=C(N2CCOCC2)C(=C\c2cccc([N+](=O)[O-])c2)/CC1 (stereo not given) | 4 | 3 | 7 | -6 | 21 | 2 | . | . | . | . | .
COc1ccc2nc(NC(=O)c3ccc([N+](=O)[O-])o3)sc2c1 | 63* | -9 | 16 | 4 | -32 | 44 | 46 | 68* | 74* | 14 | 32
Oc1ccc(Br)cc1/C=N/n1c(-c2ccccc2)n[nH]c1=S | -6 | -28 | -11 | -7 | 3 | -12 | . | . | . | . | .
O=C(Nc1cc(-c2ccccc2)[nH]n1)c1ccccc1 | 80* | -2 | 59* | 3 | 1 | 62* | 68* | 62* | 88* | 63* | 71*
Cc1cc(C)c(C#N)c(SCC(=O)c2ccccc2)n1 | -9 | -17 | -1 | 1 | 17 | 11 | . | . | . | . | .
Cc1ccc2occ(/C=C/C(=O)O)c(=O)c2c1 | 74* | 0 | 34 | -19 | -181 | 32 | 64* | 58* | 86* | 58* | 61*
Cc1noc(C)c1C(=O)Nc1ccc(F)c(F)c1 | 4 | 0 | -7 | -21 | 20 | -2 | . | . | . | . | .
N=c1n(CCCOc2ccc(Br)cc2)c2ccccc2n1CC(N)=O | -28 | 2 | -7 | 12 | 10 | -2 | . | . | . | . | .
O=C(CCS(=O)(=O)Cc1ccccc1)Nc1nncs1 | -14 | -1 | -4 | -22 | 7 | 2 | . | . | . | . | .
COc1cc(OC)cc(C(=O)/C=C2\Sc3ccccc3N2C)c1 | 18 | -43 | -14 | 2 | -73 | 3 | . | . | . | . | .
COc1ccc(C(=O)/C=C/c2cccs2)c(OC(=O)c2cccc([N+](=O)[O-])c2)c1 | 79* | 3 | 67* | 8 | 29 | 39 | 31 | 39 | 19 | 44 | 2
O=C(O)C1C2C=CC3(O2)C1C(=O)N1c2ccccc2COC13 (stereo not given) | -16 | 1 | -4 | 4 | 13 | 1 | . | . | . | . | .
Cc1ccc(-c2cc3c(nn2)-c2ccccc2C3=O)cc1 | 96* | 2 | 96* | 45 | 49* | 99* | 85* | 95* | 99* | 89* | 8
Cc1ccsc1C(=O)OCc1cc(=O)n2ccsc2n1 | 53* | 1 | 48 | . | -63 | 57* | 27 | 50 | 82* | 81* | 11
CCOc1ccc(Nc2ccc([N+](=O)[O-])c3nonc23)cc1 | 71* | 7 | 65* | 1 | 39 | 37 | 64* | 60* | 84* | 61* | 65*
SMILES | SENP6 block | SENP1 FRET inh | SENP8 block-1 | Platelet DG rel | SENP8 block-2 | SENP7 inh | SENP8 confirm | SENP6 conf | SENP7 confirm | Casp3 SENP sel | SENP luc ctr
CCOC(=O)c1sc(NC(=O)Nc2ccccc2Cl)cc1C | 95* | -2 | 95* | -1 | -41 | 99* | 95* | 96* | 100* | 89* | 43
O=C1/C(=C/c2ccco2)CCc2ccccc21 | 87* | -35 | 75* | 10 | -50 | -1 | 97* | 99* | 102* | 96* | 94*
O=C(CC(c1cccs1)S(=O)(=O)c1ccccc1)c1ccc(F)cc1 (stereo not given) | 52* | 0 | 23 | 18 | 2 | 30 | 3 | -2 | 9 | 5 | 8
Cc1cccc(OCc2nc3ccccc3n2C)c1 | 45 | -3 | -3 | -2 | 23 | 29 | . | . | . | . | .
Cc1cc(C(=O)N/N=C/c2ccc[nH]2)n[nH]1 | 5 | 2 | -2 | 5 | -37 | -19 | . | . | . | . | .
O=C(O)c1ccc(N=c2oc3cc(O)ccc3cc2C(=O)NCc2ccccc2)cc1 | -4 | -40 | 0 | -2 | -262 | -7 | . | . | . | . | .
O=C(O)c1ccc(N/N=C/C(Br)=C/c2ccccc2)cc1 | 101* | -33 | 96* | -1 | -42 | 83* | 99* | 100* | 103* | 85* | 96*
COCCNC(=O)C1CCCN(Cc2ccccc2-c2ccccc2)CC1 (stereo not given) | . | 3 | . | . | 15 | . | . | . | . | . | .
O=C(NN=C1CCCC1)c1n[nH]c2c1CCCC2 | 68* | 2 | 39 | 5 | 16 | 45 | 58* | 68* | 87* | 90* | 51*

Screens deposited in PubChem by several laboratories.
